Bioassay records deposited in PubChem BioAssay by several laboratories.
Arrestin-AP2 inh: inhibitors of human beta-arrestin and AP2 interaction; inhibition, % at 10 µM; AID 504490; 340,000 compounds, 0.31% hits; FITC-arrestin peptide / GST-AP2 beads, flow cytometry; AP2 beta2 appendage carries R879A mutation;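 active = inhibition above a set limit, near 3 SD of compounds lacking own fluorescence, cut at about 54% in these data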;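 also: plate controls were DMSO wells for no effect and 5 µM unlabelled arrestin peptide for full effect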
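System: GST-AP2 R879A glutathione beads | Also added: FITC-arrestin peptide, 50 nM | Times: 12 min plus 1 h, RT | Signal: Bead flow cytometry, FITC channel | Buffer or medium: PBS with 0.05% Tween 20 and 0.1% BSA | Read-out basis: Percent drop in bead-associated FITC signal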
N-glyco inh: blocks N-linked glycosylation in D54 reporter cells; D54 ERlucT glycosylation luciferase reporter, 24 h; percent of 100 nM tunicamycin response; reporter increase, % at 12.5 µM; 360,000 compounds, 0.23% hits;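 active = mean luciferase reporter signal, scaled so untreated is 0 and the glycosylation-blocking control 100, at or above a set limit in every replicate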;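 also: luciferase carries N-glycosylation sites so blocking glycosylation raises the light; 0% = median of neutral control wells and 100% = median of 100 nM tunicamycin wells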
PfHsp90 yeast 2: inhibits growth of yeast expressing Plasmodium falciparum Hsp90; S. cerevisiae expressing PfHsp90, BacTiter-Glo ATP, 48 h; yeast lacking PDR1 and PDR3 efflux regulators; inhibition, % at 9.4 µM; 310,000 compounds, 0.32% hits;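 active = every replicate shows inhibition above about 80%, whatever the replicate mean, limit read from the data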;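 also: 0% = DMSO neutral controls and 100% = 20 µM radicicol positive controls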
HIV Env fusion: HIV envelope-mediated fusion inhibition; HeLa-JRFL Env/CEM21 cell fusion, luciferase; inhibition, % at 12.3 µM; 360,000 compounds, 1.1% hits; AID 651610;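 active = mean replicate inhibition score of at least 50 and every replicate individually at or above 50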;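 also: 0% = plate neutral controls and 100% = maraviroc near 300 nM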
Rtt109 HAT inh: blocks Candida albicans Rtt109/Vps75 acetyltransferase activity | Q5AAJ8 | purified Rtt109/Vps75, ThioGlo CoA-SH fluorescence, 4 h | inhibition, % at 34.9 µM | 330,000 compounds, 0.16% hits;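 active = inhibition of at least 50% in every replicate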
PAX8 reporter: PAX8 transcriptional activity inhibition; inhibition, % at 12.6 µM; 360,000 compounds, 1.2% hits; RMG-I TPO-luciferase reporter, SteadyGlo, 24 h; AID 652154;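 active = mean replicate inhibition at least 60% with every replicate also reaching 60%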;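 also: luciferase light reporting Pax8 driven TPO promoter activity; plate controls were median of neutral control wells for no effect and mitoxantrone controls for full effect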
Arr AP2 CP1: inhibitors of human beta-arrestin and AP2 interaction. shares compounds with Arrestin-AP2 inh. GST-AP2 beads, FITC arrestin peptide binding, flow cytometry; GST-fused beta2-adaptin appendage, R879A mutant. inhibition, % at 10 µM. 1,300 compounds, 2% hits. AID 504908;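 active = inhibition above a set limit, roughly 3 SD of non-fluorescent compound noise, cut at about 38% in these data; inactive = inhibition at or below that limit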;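 also: loss of bead fluorescence from 50 nM FITC arrestin peptide bound to appendage; 0% = negative control wells and 100% = excess unlabelled arrestin peptide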
Target sequence (P63010 whole entry, looked up, the tested form may be a part, one chain of several): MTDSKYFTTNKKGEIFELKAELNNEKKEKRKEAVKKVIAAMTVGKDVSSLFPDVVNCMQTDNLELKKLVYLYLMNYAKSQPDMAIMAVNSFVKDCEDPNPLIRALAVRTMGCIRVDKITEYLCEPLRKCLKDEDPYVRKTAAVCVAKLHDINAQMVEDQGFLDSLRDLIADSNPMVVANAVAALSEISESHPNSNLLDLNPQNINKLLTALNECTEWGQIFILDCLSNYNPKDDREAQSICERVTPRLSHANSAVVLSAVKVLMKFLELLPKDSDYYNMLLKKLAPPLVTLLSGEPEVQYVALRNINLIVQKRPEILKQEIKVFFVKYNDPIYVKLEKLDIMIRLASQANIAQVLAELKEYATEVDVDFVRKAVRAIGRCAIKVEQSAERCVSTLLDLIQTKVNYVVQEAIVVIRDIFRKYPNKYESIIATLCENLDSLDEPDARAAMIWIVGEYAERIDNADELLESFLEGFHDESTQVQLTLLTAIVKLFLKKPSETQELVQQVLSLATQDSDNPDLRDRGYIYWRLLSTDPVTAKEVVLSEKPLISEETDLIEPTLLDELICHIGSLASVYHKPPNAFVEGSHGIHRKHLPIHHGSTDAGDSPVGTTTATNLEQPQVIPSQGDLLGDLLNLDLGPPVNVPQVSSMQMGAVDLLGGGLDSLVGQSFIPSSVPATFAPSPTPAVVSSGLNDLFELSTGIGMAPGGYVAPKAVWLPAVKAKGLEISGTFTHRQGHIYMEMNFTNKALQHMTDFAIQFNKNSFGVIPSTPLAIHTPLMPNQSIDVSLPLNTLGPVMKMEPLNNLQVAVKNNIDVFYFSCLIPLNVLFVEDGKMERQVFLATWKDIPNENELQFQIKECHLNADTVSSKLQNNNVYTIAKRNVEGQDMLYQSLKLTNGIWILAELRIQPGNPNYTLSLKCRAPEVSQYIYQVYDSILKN
GST-FITC bead: disrupts GST binding to glutathione beads, arrestin-AP2 artifact; shares compounds with Arrestin-AP2 inh; GST-fluorescein binding to GSH beads, fluorescence, counter-screen; inhibition, % at 10 µM; 1,300 compounds, 2% hits;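 active = inhibition above 50%, about 3 SD of the inhibition seen with non-fluorescent compounds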;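 also: fluorescein maleimide labelled GST captured on 4 micron glutathione beads; higher means more loss of bead fluorescence from quenching or blocked binding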
* hit, by the source's call; nt = not tested or not shown; [ ] = dose if it differs, or a comment. Compounds with a hit are over-represented: about 2.3% of the library has one in this group of screens.

SMILES	Arrestin-AP2 inh	N-glyco inh	PfHsp90 yeast 2	HIV Env fusion	Rtt109 HAT inh	PAX8 reporter	Arr AP2 CP1	GST-FITC bead
CCCNC(=O)c1cc(S(=O)(=O)N2CCCCC2)ccc1N1CCOCC1	20.3	2.4	nt	-12.5	0.4	-10.2	nt	nt
C[C@H]1CN([C@@H](C)CO)C(=O)c2ccccc2-c2ccccc2CO[C@H]1CN(C)C(=O)Cc1ccccc1	nt	nt	nt	51.0[16.7 µM]	nt	8.5	nt	nt
Cc1noc(C)c1NC(=O)Nc1ccc2c(c1)C(=O)N([C@@H](C)CO)C[C@@H](C)[C@H](CN(C)C(=O)Nc1cccc3ccccc13)OCCCC[C@@H](C)O2	nt	nt	nt	29.1[16.7 µM]	nt	-22.8	nt	nt
C[C@@H]1CN([C@@H](C)CO)C(=O)c2cc(NC(=O)c3ccncc3)ccc2O[C@H]1CN(C)C(=O)Nc1ccc(C(F)(F)F)cc1	nt	nt	nt	0.9[16.7 µM]	nt	9.1	nt	nt
COc1cc2c(cc1NC(=O)Nc1cccc(C)c1)oc1ccccc12	2.9	-0.2	-12.5	-20.1	-7.1	nt	14.4	7.4
COc1ccc(OC(=O)N(C)C[C@@H]2OCc3cn(nn3)CCCC(=O)N([C@H](C)CO)C[C@@H]2C)cc1	nt	nt	nt	nt	nt	1.1	nt	nt
CCCC#Cc1cnc2c(c1)C(=O)N([C@H](C)CO)C[C@@H](C)[C@H](CN(C)C(=O)Nc1c(C)noc1C)O2	nt	nt	nt	-9.0[16.7 µM]	nt	nt	nt	nt
CCN(C(=O)COC(=O)c1c(C)nn(-c2ccccc2)c1C)C1CCS(=O)(=O)C1 (stereo not drawn)	6.0	-2.2	18.8	-3.3	1.2	-68.8	nt	nt
C[C@H](CO)N1C[C@H](C)[C@H](CN(C)Cc2ccccc2)Oc2c(NS(=O)(=O)c3ccc(Cl)cc3)cccc2C1=O	nt	nt	nt	-12.9[16.7 µM]	nt	5.3	nt	nt
Cc1noc(C)c1S(=O)(=O)Nc1ccc2c(c1)C(=O)N([C@H](C)CO)C[C@H](C)[C@H](CN(C)C(=O)NC(C)C)OCCCC[C@H](C)O2	nt	nt	nt	-19.7[16.7 µM]	nt	19.5	nt	nt
O=C(NCc1cccc(F)c1)C1CCC(=O)N(CCc2cccc(F)c2)C1 (stereo not drawn)	-5.2	1.6	21.3	-9.3	-8.9	-2.5	-15.5	nt
COc1ccc2c(c1)c1ccc3c(c1n2C)C(=O)C=CC3=O	56.9*	28.1*	7.3	-231.0	7.9	11.2	32.5	3.1
COc1ccc(CNC(=O)C[C@@H]2C=C[C@H](NS(=O)(=O)c3cccc(OC)c3)[C@H](CO)O2)cc1	nt	nt	nt	14.1[16.7 µM]	nt	nt	nt	nt
O=C(O)COCC(=O)Nc1ccc2c(c1)ncn2CCc1ccccc1	57.5*	4.3	-7.2	-1.1	-4.5	13.9	-5.3	0.6
CCOC(=O)C1CCN(C(=O)c2ccc(N3CCOCC3)c([N+](=O)[O-])c2)CC1	64.3*	0.7	2.6	3.3	-2.6	-11.0	-7.3	-2.5
CC(C)(C)NC(=O)C1Cc2ccccc2CN1C(=O)Nc1ccccc1Cl (stereo not drawn)	82.8*	-2.8	11.4	nt	6.8	nt	3.1	-0.1
COc1ccc(S(=O)(=O)Nc2ccc3c(c2)CC(=O)N([C@H](C)CO)C[C@@H](C)[C@H](CN(C)CC2CCCCC2)O3)cc1	nt	nt	nt	10.8[16.7 µM]	nt	nt	nt	nt
COC(=O)C[C@H]1CC[C@H]2[C@@H](COC[C@@H](O)CN2S(=O)(=O)c2ccccc2C)O1	nt	nt	nt	nt	nt	3.7	nt	nt
O=C(NC[C@H]1CC[C@@H]2[C@@H](CN2C(=O)CN2CCOCC2)O1)NC1CCCCC1	nt	nt	nt	-30.6[16.7 µM]	nt	-19.0	nt	nt
O=C(Nc1ccc2nc3n(c(=O)c2c1)CCCCC3)c1ccccc1[N+](=O)[O-]	17.7	1.6	32.0	3.3	7.0	-9.1	nt	nt
CS(=O)(=O)Nc1ccc2c(c1)[C@H]1C[C@H](CC(=O)NCC3CC3)O[C@@H](CO)[C@H]1O2	nt	nt	nt	-18.8[16.7 µM]	nt	-5.3	nt	nt
COc1cccc(C(=O)Nc2cc3c(cc2N2CCCC2)n(C)c(=O)n3C)c1	11.8	14.1	10.6	-21.3	-2.5	0.2	1.0	-11.5
CCOc1cc(C(=O)Nc2cc3c(cc2N2CCCC2)n(C)c(=O)n3C)cc(OCC)c1OCC	15.4	4.1	-4.9	3.4	-15.6	-5.7	5.3	2.8
CCc1nnc(NC(=O)Cc2cc(OC)c(OC)c(OC)c2)s1	70.8*	2.1	4.3	-11.7	2.6	15.9	-6.5	-3.8
Cn1c(N)c(C(=O)COC(=O)c2ccccn2)c(=O)n(C)c1=O	-3.9	2.6	9.8	-10.6	-3.4	32.7	12.6	-3.3
